We go through 5 compounds from ChEMBL document CHEMBL1125932 (1991).

≈ marks a conversion by molar mass, not a printed value. Some results are limits rather than exact numbers.

Holding throughout (assay type): functional
For assay [1], the system named is HEL. Nature of the assay: Concentration required to inhibit CMV (Davis) induced cytopathogenicity in HEL cells by 50%. The following applies: Homo sapiens.
Assay [2] has as its system ESM. Nature of the assay: Concentration required to inhibit TK-HSV-1 (B2006) induced cytopathogenicity in ESM cells by 50%. The note with it: Homo sapiens. The procedure, abridged: (§1)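 Embryonic skin-muscle (ESM) cell cultures were infected with 100 CCID50 of virus (1 CCID50 being the infective dose for 50% of cultures).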
For orientation: Cytopathic effects are the visible damage that an infection or toxin causes in cultured cells.

The test system of assay [3] is HEL. As to the kind of experiment: Concentration required to inhibit VZV (oka) induced cytopathogenicity in HEL cells by 50%. The note with it: Homo sapiens; read-out: MIC.
The test system of assay [4] is HEL. As to the kind of experiment: Concentration required to inhibit CMV (AD-169) induced cytopathogenicity in HEL cells by 50%. The note with it: Homo sapiens; read-out: MIC.
For assay [5], the system named is HEL. As to the kind of experiment: Concentration required to inhibit TK-VZV (YSR) induced cytopathogenicity in HEL cells by 50%. The following applies: Homo sapiens.
Assay [6] relates to ESM. Nature of the assay: Concentration required to inhibit VV induced cytopathogenicity in ESM cells by 50%. The following applies: Homo sapiens. An outline of the steps: as §1
For assay [7], the system named is ESM. As to the kind of experiment: Concentration required to inhibit HSV-1 (KOS) induced cytopathogenicity in ESM cells by 50%. The note with it: Homo sapiens; read-out: MIC. The procedure, abridged: as §1
Assay [8] concerns HEL. Nature of the assay: Concentration required to cause 50% reduction in HEL cell growth. The note with it: Homo sapiens; read-out: MIC.
The test system of assay [9] is HEL. Nature of the assay: Concentration required to inhibit TK-VZV (07-1) induced cytopathogenicity in HEL cells by 50%. The note with it: Homo sapiens; read-out: MIC.
Assay [10] deals with HEL. Nature of the assay: Concentration required to inhibit VZV (YS) induced cytopathogenicity in HEL cells by 50%. The following applies: Homo sapiens; read-out: MIC.
The test system of assay [11] is ESM. Nature of the assay: Concentration required to inhibit HSV-2(196) induced cytopathogenicity in ESM cells by 50%. The following applies: Homo sapiens; read-out: MIC. An outline of the steps:
as §1

Assay [12] has as its system ESM. Nature of the assay: Concentration required to inhibit HSV-1 (McIntyre) induced cytopathogenicity in ESM cells by 50%. The note with it: Homo sapiens; read-out: MIC. The procedure, abridged:
as §1

The subject of assay [13] is ESM. Nature of the assay: Concentration required to inhibit HSV-2(G) induced cytopathogenicity in ESM cells by 50%. The following applies: Homo sapiens; read-out: MIC. The procedure, abridged: as §1
For assay [14], the system named is ESM. Nature of the assay: Concentration required to cause 50% reduction in cellular DNA synthesis in ESM cells. The note with it: Homo sapiens; read-out: MIC. An outline of the steps:
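In ESM cells, cellular DNA synthesis was monitored by incorporation of [methyl-3H]dThd. The value is the concentration causing a 50% reduction in incorporation.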

Assay [15] concerns ESM. Nature of the assay: Concentration required to inhibit HSV-2(lyons) induced cytopathogenicity in ESM cells by 50%. The following applies: Homo sapiens; read-out: MIC. The procedure, abridged: as §1
Assay [16] has as its system ESM. Nature of the assay: Concentration required to inhibit HSV-1 (F) induced cytopathogenicity in ESM cells by 50%. The note with it: Homo sapiens; read-out: MIC. An outline of the steps:
as §1

For assay [17], the system named is ESM. As to the kind of experiment: Concentration required to inhibit TK-HSV-1 ([…]) induced cytopathogenicity in ESM cells by 50%. The following applies: Homo sapiens. An outline of the steps: as §1
The subject of assay [18] is ESM. As to the kind of experiment: Concentration required to cause a microscopically detectable alteration of normal cell morphology in ESM cells. The note with it: Homo sapiens. The procedure, abridged:
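ESM cells were examined under the microscope. The value is the minimum concentration causing a microscopically detectable change in normal cell morphology.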

The test system of assay [19] is ESM. As to the kind of experiment: Concentration required to inhibit VV induced cytopathogenicity in ESM cells by 50%. The following applies: Homo sapiens. The procedure, abridged:
as §1

Assay [20] concerns HEL. As to the kind of experiment: Concentration required to cause 50% reduction in HEL cell growth. The following applies: Homo sapiens.

In the case of `CCOC(Cn1c(N)nc2c(ncn2C2O[C@H](CO)[C@@H](O)[C@H]2O)c1=O)OCC` (stereo not given in full), the MIC in [1] was greater than 400 µg/mL; in assay [2], greater than 400 µg/mL; in assay [5], greater than 200 µg/mL; in assay [6], greater than 400 µg/mL; in assay [17], greater than 400 µg/mL; in assay [18], greater than 400 µg/mL. The EC50 is greater than 200 µg/mL in [3]; greater than 400 µg/mL in [4]; greater than 200 µg/mL in assay [9]; greater than 200 µg/mL in assay [10]; greater than 400 µg/mL in assay [11]; greater than 400 µg/mL in assay [13]. For the same compound, the EC50 in assay [16] came to 100 µg/mL (≈ 250 µM). For the same compound, in [7], the 50% inhibitory concentration against virus-induced cytopathogenicity (EC50) is greater than 400 µg/mL. In assay [8], the 50% cell growth inhibitory concentration (CC50) was greater than 200 µg/mL. Further, the EC50 for inhibiting virus-induced cytopathogenicity in assay [12] amounted to 100 µg/mL. In addition, the IC50 (DNA synthesis inhibition) in assay [14] was greater than 200 µg/mL. Moreover, the EC50 (50% inhibition of virus cytopathogenicity) in assay [15] stood at 100 µg/mL.

For the compound `CCOC(Cn1c(N)nc2c(ncn2COCCO)c1=O)OCC`, the MIC in assay [1], in assay [2], in [5], in [6], in assay [17] and in [18] was greater than 400 µg/mL each time. For the same compound, the EC50 in assay [3] is greater than 400 µg/mL; in assay [4] it was greater than 400 µg/mL; in [9] it was greater than 400 µg/mL; in assay [10], greater than 400 µg/mL; in assay [11] it was 20 µg/mL (≈ 58.6 µM); in [13], greater than 400 µg/mL. The EC50 in assay [16] turned out to be 70 µg/mL (≈ 205 µM). Moreover, in [7], the 50% inhibitory concentration against virus-induced cytopathogenicity (EC50) was greater than 400 µg/mL. Moreover, the 50% cell growth inhibitory concentration (CC50) in assay [8] was greater than 200 µg/mL. Besides, the EC50 for inhibiting virus-induced cytopathogenicity in assay [12] was greater than 400 µg/mL. Moreover, the IC50 (DNA synthesis inhibition) in assay [14] is greater than 200 µg/mL. For the same compound, the EC50 (50% inhibition of virus cytopathogenicity) in assay [15] came out at 20 µg/mL.

Take `Cc1cn2c(O)c3ncn(C4O[C@H](CO)[C@@H](O)[C@H]4O)c3nc2n1` (stereo not given in full): the MIC in assay [1] is greater than 200 µg/mL; in assay [2], greater than 400 µg/mL; in assay [5], greater than 200 µg/mL; in [19], greater than 400 µg/mL; in assay [17], greater than 400 µg/mL; in assay [20], greater than 200 µg/mL. In [18], the MIC is greater than 400 µg/mL. For the same compound, the EC50 in assay [3] is greater than 200 µg/mL; in assay [4], greater than 200 µg/mL; in [9], greater than 200 µg/mL; in [10], greater than 200 µg/mL; in assay [11], greater than 400 µg/mL; in assay [13], greater than 400 µg/mL. Further, in assay [16], the EC50 was greater than 400 µg/mL. In [7], the 50% inhibitory concentration against virus-induced cytopathogenicity (EC50) is greater than 400 µg/mL. Also, the EC50 for inhibiting virus-induced cytopathogenicity in assay [12] was greater than 400 µg/mL. Also, in assay [14], the IC50 (DNA synthesis inhibition) was 150 µg/mL (≈ 467 µM). In addition, the EC50 (50% inhibition of virus cytopathogenicity) in assay [15] is greater than 400 µg/mL.

With `CCOC(Cn1c(N)nc2c(ncn2COC(CO)CO)c1=O)OCC`, the MIC in assay [1], in assay [2], in assay [5], in assay [6], in assay [17] and in [18] was greater than 400 µg/mL each time. Further, the EC50 in [3] is greater than 400 µg/mL; in [4] it was greater than 400 µg/mL; in assay [9], greater than 400 µg/mL; in [10] it was greater than 400 µg/mL; in assay [11] it was 70 µg/mL (≈ 188 µM); in [13] it was 70 µg/mL (≈ 188 µM). In [16], the EC50 stood at 20 µg/mL (≈ 53.9 µM). The 50% inhibitory concentration against virus-induced cytopathogenicity (EC50) in assay [7] is 70 µg/mL. In assay [8], the 50% cell growth inhibitory concentration (CC50) is greater than 200 µg/mL. Moreover, the EC50 for inhibiting virus-induced cytopathogenicity in assay [12] turned out to be 20 µg/mL. The IC50 (DNA synthesis inhibition) in [14] was greater than 100 µg/mL. The EC50 (50% inhibition of virus cytopathogenicity) in assay [15] is 20 µg/mL.

In the case of `OCCOCn1cnc2c(O)n3ccnc3nc21`, the MIC in [1], in [2], in [5], in [6], in [17] and in assay [18] was greater than 400 µg/mL each time. Further, the EC50 in assay [3] is greater than 400 µg/mL; in assay [4] it was greater than 400 µg/mL; in [9], greater than 400 µg/mL; in [10], greater than 400 µg/mL; in [11] it was 70 µg/mL (≈ 281 µM); in assay [13], 20 µg/mL (≈ 80.2 µM). In addition, the EC50 in [16] is 4 µg/mL (≈ 16 µM). Further, the 50% inhibitory concentration against virus-induced cytopathogenicity (EC50) in assay [7] was determined as 20 µg/mL. Moreover, in [8], the 50% cell growth inhibitory concentration (CC50) is greater than 200 µg/mL. Also, in [12], the EC50 for inhibiting virus-induced cytopathogenicity was 20 µg/mL. The IC50 (DNA synthesis inhibition) in [14] is greater than 200 µg/mL. Further, the EC50 (50% inhibition of virus cytopathogenicity) in [15] came to 10 µg/mL.
